Compound activity: PubChem BioAssay, several laboratories
AP complement = orthogonal test for alternative complement pathway inhibitors | 62,000 compounds, 0.08% hits | Human serum alternative complement pathway, LPS-coated ELISA, C3 deposition; tested in compound mixtures | inhibition, % at 5 µM;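 active means inhibition above 30% in each of the two pooled mixtures holding the compound, so the lower value exceeds 30%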
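Test system: human serum alternative complement pathway, C3 deposition on LPS-coated wells; also added: Plate-bound LPS; doses: 5 µM per compound in ten-compound mixtures; schedule: 1 h at 37 °C; detection: Anti-C3 ELISA, OD 450 nm; evaluation: percent inhibition of C3 deposition onto LPS; repeats: two pool placements per compound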
DAT uptake mod = modulates human dopamine transporter uptake under cocaine | Q01959 | LLC-PK1 hDAT cells, [14C]-dopamine uptake with cocaine IC80; actives deviate in either direction | B-score at 10 µM | 110,000 compounds, 1.3% hits | AID 449768;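 active means Z score or B-score, a plate-position-corrected score, falls beyond the plate's 99.7% confidence bounds, in either direction; inactive means both scores lie inside the 99.7% bounds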
D1 mod = allosterically modulates the human D1 dopamine receptor | 58,000 compounds, 5.9% hits | HEK293 D1, CRE-luciferase, dopamine EC30 potentiation; actives deviate in either direction | B-score at 10 µM | AID 641;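 active means luminescence count or its row- and column-corrected plate score outside the 99.7% band of the plate's sample wells, on either side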
WNV NS2B-NS3 inh = blocks West Nile virus NS2B-NS3 protease activity; P06935; WNV NS2B-NS3 protease, fluorogenic substrate Ex360/Em465; active compounds read low; z-score (no concentration beside the values); 65,000 compounds, 0.18% hits; AID 577; in the data active means z-score below about -3
Target sequence (P06935 1371-1501 limits assumed): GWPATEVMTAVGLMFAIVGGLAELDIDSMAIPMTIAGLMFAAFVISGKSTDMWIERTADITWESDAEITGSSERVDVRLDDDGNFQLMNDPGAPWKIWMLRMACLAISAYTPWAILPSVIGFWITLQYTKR
Target sequence (P06935 1502-1679 limits assumed): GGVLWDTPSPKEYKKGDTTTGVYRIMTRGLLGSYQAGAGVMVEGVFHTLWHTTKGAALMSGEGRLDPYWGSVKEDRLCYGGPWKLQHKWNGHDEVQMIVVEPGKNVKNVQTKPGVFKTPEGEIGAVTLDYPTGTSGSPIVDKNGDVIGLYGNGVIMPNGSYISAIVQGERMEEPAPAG
Hits are given with their value; i = inactive; nt = no result shown. This excerpt belongs to a sample that is enriched for hits.

SMILES	AP complement	DAT uptake mod	D1 mod	WNV NS2B-NS3 inh
O=C(NCCCN1CCOCC1)C(C(=O)c1ccccc1)n1ccccc1=O (stereo unspecified)	i	i	i	i
CC(C)C(=O)c1cn(CC(=O)NCc2ccco2)c2ccccc12	nt	i	nt	nt
COc1ccc(N(C(=O)c2ccco2)S(=O)(=O)c2cc(OC)ccc2OC)cc1	i	i	-2.2	i
Cc1ccc(-n2nc(-c3ccc(N)cc3)cc2N)cc1	i	i	i	i
C=CCn1c(SCC(=O)c2cc(C)n(C(C)COC)c2C)nc2sc(C)c(C)c2c1=O (stereo unspecified)	i	i	i	i
Nc1cc(OC(=O)c2cccs2)nn1S(=O)(=O)c1ccc(F)cc1	i	i	nt	-5.3
N#Cc1c(/N=C/c2cccs2)sc2c1CCCCC2	i	i	-3.6	i
Cc1cc(=O)[nH]c2c1c(C)nn2C1CCOC(C)(C)C1 (stereo unspecified)	nt	i	nt	nt
O=C1CC(c2cccc(Cl)c2)CC(O)=C1C=NCCCO (stereo unspecified)	i	i	i	i
CCn1c(SCC(=O)c2cc(OC)ccc2OC)nc2c1c(=O)n(C)c(=O)n2C	i	nt	4.9	i
COc1ccc(C)cc1NS(=O)(=O)c1ccc(NS(=O)(=O)c2ccc(NC(C)=O)cc2)cc1	i	3.9	i	i
COCCCNC(=O)c1cn(Cc2c(F)cccc2Cl)nn1	i	i	-3.9	i
COc1ccc(-c2nc(Cn3c(SCc4ccc(F)cc4)nc4ccncc43)c(C)o2)cc1OC	nt	3.1	nt	nt
CCCn1c2ccccc2c2nnc(SCC(=O)Nc3cc(C)on3)nc21	nt	i	nt	nt
O=C(O)CCc1ccc(-c2ccc(Cl)cc2)n1CCC(=O)O	nt	i	nt	nt
CCOC(=O)c1oc2ccccc2c1NC(=O)c1ccc2c(c1)OCO2	i	i	nt	i
O=C(Nc1c(F)c(F)c(F)c(F)c1F)C1CCCCC1	i	i	i	i
O=C(c1ccc2c(c1)OCO2)N1CCC2(CC1)Oc1ccc(Cl)cc1C(=O)C21CC(c2ccccc2)=NO1 (stereo unspecified)	nt	i	nt	nt
CCN(Cc1cc2cc(OC)ccc2[nH]c1=O)C(=O)Cc1ccc(OC)cc1	i	-3.2	i	i
CN1CCN(CC(=O)Nc2nc(-c3ccccc3)cs2)CC1	nt	nt	nt	i
CCN(CCNC(=O)C1CCN(S(=O)(=O)c2cccc3nsnc23)CC1)c1ccccc1	i	i	-2.9	i
COc1ccc2cc3cc(C(=O)Nc4cc(OC)c(OC)c(OC)c4)oc3nc2c1	nt	i	nt	nt
Nc1c2c(nc3ccn(-c4ccccc4)c(=O)c13)CCCCC2	i	i	-4.7	i
COC(=O)C1=C[C@@H](C(=O)OC)[C@@H]2C3=C(C(=O)C2(C)C)[C@H](c2ccccc2)[C@@H]2C(=O)N(C)C(=O)[C@@H]2[C@@H]3C1	nt	i	nt	nt
COc1cc2cc(C#N)c(SCC(=O)N3CCOCC3)nc2cc1OC	nt	i	nt	nt
SMILES	AP complement	DAT uptake mod	D1 mod	WNV NS2B-NS3 inh
Clc1ccc(-c2cn3nc4c(nc3n2)CCCC4)cc1	nt	i	nt	nt
COc1cccc(CNn2cnnc2)c1OCc1ccc(F)cc1	i	i	-4.9	i
COc1ccc(S(=O)(=O)Nc2cc(C)on2)cc1OC	i	i	-2.8	i
Cc1nnc(NC(=O)Cc2ccc(OCc3c(C)noc3C)cc2)s1	i	i	-3.1	i
N#Cc1cc2c(nc1SCC(=O)Nc1sc3c(c1C#N)CCC3)CCCCCC2	nt	2.6	nt	nt
Cc1cc(C)c2c(c1)-c1c(ssc1=S)C(C)(C)N2C(=O)CSc1nncn1C	i	i	i	i
Cn1c(Cn2c(=O)sc3ccccc32)nnc1SCC(=O)NC1CCCC1	i	7.6	i	i
CCOC(=O)N1CCC(Nc2c(N3CCN(c4cccc(C(F)(F)F)c4)CC3)c(=O)c2=O)CC1	i	i	i	i
CCCC(=O)Nc1ccc(-c2nc3cc(C)c(C)cc3o2)cc1	i	i	-2.4	i
Cc1oc(-c2ccc3c(c2)OCCO3)cc1C(=O)O	i	i	-6.2	i
COc1cc(NC(=O)c2cc(OC)c(OC)c(OC)c2)c(OC)cc1NC(=O)CN1CCCCC1	i	i	-3.3	i
c1ccc(Nc2ccccn2)cc1	nt	i	nt	nt
O=C(Nc1ccc2c(c1)OCO2)C(c1ccc(Cl)cc1)N1CCN(C(=O)c2ccco2)CC1 (stereo unspecified)	i	2.4	i	i
Cc1ccc(-n2c(-c3ccncc3)nnc2-c2cccs2)cc1	i	i	7	i
Cn1c(/C=N/c2nc3ccccc3[nH]2)nc2ccccc21	i	-2.4	i	i
